Measurements gathered from unrelated publications.
Lines come from different studies, so protocols differ.
Target: Dual specificity tyrosine-phosphorylation-regulated kinase 2 (DYRK2, Homo sapiens, UniProt Q92630)
Technique: competition with immobilised ligand
Residues used in one study (Q92630 1-601): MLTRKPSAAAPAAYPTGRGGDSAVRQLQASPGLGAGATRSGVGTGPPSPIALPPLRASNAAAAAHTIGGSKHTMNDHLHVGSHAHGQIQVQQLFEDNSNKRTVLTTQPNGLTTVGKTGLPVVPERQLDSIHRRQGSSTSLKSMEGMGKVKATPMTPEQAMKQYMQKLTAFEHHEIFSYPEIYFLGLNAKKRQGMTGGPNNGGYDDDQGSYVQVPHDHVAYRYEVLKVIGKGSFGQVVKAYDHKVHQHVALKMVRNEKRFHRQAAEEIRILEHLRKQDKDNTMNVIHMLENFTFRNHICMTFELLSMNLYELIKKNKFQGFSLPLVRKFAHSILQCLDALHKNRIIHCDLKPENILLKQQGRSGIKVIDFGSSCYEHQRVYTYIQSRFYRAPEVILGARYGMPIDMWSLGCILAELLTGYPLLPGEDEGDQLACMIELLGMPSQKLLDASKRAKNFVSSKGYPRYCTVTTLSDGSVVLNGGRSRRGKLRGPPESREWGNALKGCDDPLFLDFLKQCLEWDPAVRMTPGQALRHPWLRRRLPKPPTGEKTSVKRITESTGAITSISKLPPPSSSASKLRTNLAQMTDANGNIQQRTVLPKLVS

For `CN(C(=O)c1ccccc1)c1cc(N(C)c2ccc3c(c2)CCc2ccc(C(=O)NCCN4CCOCC4)cc2C3=O)ccc1F`, the remaining binding was 82% (cell-free assay; 1 µM).
For `CCN1CCN(Cc2ccc(C(=O)Nc3ccc(C)c(Oc4ccc5c(c4)CC(=O)N5)c3)cc2C(F)(F)F)CC1`, the remaining binding was 95% (binding; 1 µM).
The remaining binding of `COc1cnc(Nc2cccc(S(N)(=O)=O)c2)nc1N1CCN(c2ccccc2)C(=O)C1` is reported as 56% (binding; 1 µM).
For `O=C(c1ccc(Nc2nccc(-c3cc4ccccc4s3)n2)cc1)N1CCC(N2CCCC2)CC1`, the remaining binding was 3.9% (binding; 1 µM).
For `C=CC(=O)N1CCC(C(=O)NCC(=O)N2CCN(c3nc(-c4cnc(N)nc4C(F)F)nc(N4CCOCC4)n3)CC2)CC1`, the remaining binding was 80% (binding; 1 µM).
With `Cc1cnc(Nc2ccc(C(=O)N3CCC(N4CCCC4)CC3)cc2)nc1-c1cc2ccccc2s1` the remaining binding was 1.3% (binding; 1 µM).
The remaining binding of `CNC(=O)[C@@H]1CC[C@@H](n2c(-c3ccc4cnccc4c3)nc3ccc(C(=O)NCc4cccc(C(N)=O)c4)cc32)C1` is reported as 86% (binding; 1 µM).
The remaining binding of `O=C(Nc1ccc(Oc2ccc(F)cc2)cc1)N1CCc2ncccc2[C@H]1c1ccc(F)cc1` is reported as 84% (cell-free assay; 1 µM).
For `O=C(Nc1c[nH]nc1C(=O)NC1CCNCC1)c1cc(F)cc(F)c1`, the remaining binding was 4.8% (binding; 1 µM).
For `CS(=O)(=O)N1CCCC(NC(=O)[C@H](CCC2CCCCC2)NC(=O)c2ccc(CNc3ncnc4c3nnn4-c3ccccc3)cc2)C1` (stereo partly shown), the remaining binding was 100% (cell-free assay; 0.1 µM).
`O=C(NCCCN1CCOCC1)c1ccc(Nc2nccc(-c3cc4ccccc4s3)n2)cc1` has a remaining binding of 16% (binding; 1 µM).
`COc1cc(-c2cn(C3CCc4ccccc4N(CC(F)(F)F)C3=O)nn2)ccc1-n1ccc(C)n1` (stereo not shown) has a remaining binding of 94% (cell-free assay; 1 µM).
`FC(F)(F)Oc1cccc(-c2cnc3ccc(-c4ccncc4)nn23)c1` gave a remaining binding of 5% (cell-free assay; 5 µM).
